Screens deposited in PubChem BioAssay by several laboratories.
The list is not random: actives were taken first. Their share in the collection is about 3.7%.
aDG glyco up – alpha-DG glycosylation activation; Pro5-aDG cells, alpha-DG glycosylation AlphaScreen (IIH6); 0% Pro5, 100% B10-LARGE cell signal; activation, % at 10 µM; actives 0.22% (n = 360,000); AID 624168;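 active means activation of at least 8% versus controls, or a plate z-score of at least 8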;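 further: Pro5 are CHO cells carrying HIG-tagged alpha-DG that lacks glycosylation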
procasp7 counter – counter-screen: procaspase-7 (human) activation; P55210; recombinant procaspase-7, Ac-DEVD-pNA absorbance 405 nm; D23A/D198A/D206A triple mutant, cannot self-cleave; scale: DMSO 0, 5 µM enzyme 100; activation, % at 8.5 µM; actives 0.093% (n = 330,000); AID 463210;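 active means percent activation above the screen-wide mean plus 3 SD, cut at about 25% in these data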
Target sequence (P55210 whole entry D23A/D198A/D206A): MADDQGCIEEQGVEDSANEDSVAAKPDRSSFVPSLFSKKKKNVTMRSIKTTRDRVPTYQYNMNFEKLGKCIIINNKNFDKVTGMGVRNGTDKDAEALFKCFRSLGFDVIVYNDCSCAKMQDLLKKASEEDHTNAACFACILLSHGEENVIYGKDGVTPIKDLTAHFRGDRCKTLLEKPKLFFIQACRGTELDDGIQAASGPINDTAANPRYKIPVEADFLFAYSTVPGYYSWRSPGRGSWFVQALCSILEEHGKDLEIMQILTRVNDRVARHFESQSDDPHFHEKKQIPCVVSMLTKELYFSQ
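Replicates: singlicate. Assay system: Procaspase-7 triple mutant (PC-7 D3A). Signal: 405 nm absorbance of p-nitroaniline. Times: 1 h preincubation, 2 h reaction. Buffer or medium: Zinc-free HEPES pH 7.4 with 300 mM NaCl, 0.01% Triton X-100. Also added: DEVD-pNA substrate. Benchmarks: DMSO wells as 0%, DMSO with 5 µM added PC-7 as 100%.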
NR3A LBD binder – modulators (binders) of human NR3A ligand-binding domain | NR3A LBD differential scanning fluorimetry, Tm shift; 0% = protein alone, 100% = glycine-bound protein | Tm shift relative to glycine control, % at 25 µM | actives 2.5% (n = 340,000) | AID 1259313;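 active means melting temperature shift of at least 10% of the positive control shift, at one fixed dose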
proCasp3 act – activates human procaspase-3. P42574. recombinant procaspase-3 D3A, Ac-DEVD-pNA absorbance 405 nm. activation, % at 8.5 µM. actives 0.11% (n = 330,000);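 active means activation above the mean of all tested compounds plus 3 SD, cut at about 21% in these data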;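 further: 0% = DMSO alone and 100% = DMSO wells spiked with extra 5 µM PC-3 D3A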
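material = Procaspase-3 D3A mutant | probe or stimulus = Ac-DEVD-pNA | compound = single dose, 8.5 µM nominal compound, 0.8% DMSO | timing = 1 h preincubation, 2 h reaction | measured by = 405 nm absorbance of p-nitroaniline, reads at 0 and 120 min | benchmarks = DMSO-only low control, 5 µM PC-3 D3A high control | repeats = singlicate, each compound tested once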
MPTP inh – blocks calcium-induced mitochondrial swelling; isolated mouse mitochondria, Ca2+ swelling absorbance, 30 min; inhibition, % at 10 µM; actives 1.4% (n = 360,000); AID 602449;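 active means inhibition of 50% or more, scaled per plate between neutral and stimulator controls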;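 further: 0% = DMSO wells given calcium and 100% = 1 mM EGTA wells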
MPTP counter – membrane potential counter-screen of mitochondrial pore inhibitors; shares compounds with MPTP inh; isolated mitochondria, Rhodamine 123 fluorescence; inhibition, % at 10 µM; actives 78% (n = 5,000); in the data active means inhibition above about 22%;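 further: 0% = DMSO vehicle and 100% = positive control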
Active calls of the source: *; x = not tested or not shown.

SMILES	aDG glyco up	procasp7 counter	NR3A LBD binder	proCasp3 act	MPTP inh	MPTP counter
COc1cccc(NC(=O)C2(C)CCN2C(=O)CC2CC2)c1 (stereo unspecified)	0.8	x	x	x	0.2	x
O=C(Nc1ccc(F)cc1)Nc1cccc(Br)c1	0.3	-8.6	43.4*	-0.6	88.9*	91.1*
O=C(NCCc1ccccc1)Nc1cccc(Cl)c1	0.7	-5.4	20.0*	3.1	97.2*	87.9*
C=CCN1C(=O)[C@@H]2Cc3c([nH]c4ccccc34)C(c3cc(OC)c(OC)c(OC)c3)N2C1=S (stereo partly specified)	0.1	-9.9	-12.7	-4.7	2.2	x
Cc1nc(NC(=O)C2CC2)sc1C(=O)Nc1cccc(Cl)c1	0.0	x	-9.7	x	-0.6	x
COc1ccccc1CN1CC(C(=O)N(C)CCc2ccccn2)CCC1=O (stereo unspecified)	0.0	x	x	x	-0.4	x
O=C(COc1ccc(Cl)cc1Cl)Nc1ccccc1NS(=O)(=O)c1cccs1	0.5	-8.6	5.4	1.0	65.9*	78.9*
CN1OC[C@@H]2CN(S(=O)(=O)c3ccccc3)[C@H](c3ccccc3Br)C[C@@H]21	-0.1	x	x	x	-2.0	x
N#Cc1ccc(NC(=O)NN2CCCCCC2)cc1	-0.2	x	7.3	x	101.5*	86.6*
Cc1ccc(Nc2cc(C)c3c(O)cccc3n2)cc1C	0.1	2.4	2.9	-38.4	72.5*	54.1*
COCCNc1nc2cc(-c3ccc(C)cc3)sc2c(=O)n1C	0.2	x	x	x	0.4	x
CC(C)CC1=NN2C(=N)/C(=C\c3coc4ccccc4c3=O)C(=O)N=C2S1	-0.5	x	-1.6	x	85.9*	81.5*
Cn1nc(CC(=O)Nc2ccc(N3CCN(C(=O)OC(C)(C)C)CC3)cc2)c2ccccc2c1=O	3.5	-1.7	3.1	6.9	101.1*	74.0*
O=C(NC(=S)Nc1ccc(NC(=O)c2ccco2)cc1)c1ccccc1	-0.1	-6.9	2.1	-1.4	-3.4	x
COc1ccc(NC(=O)c2ccco2)cc1NC(=O)c1ccccc1F	0.1	-12.6	-0.9	-6.7	-1.2	x
COc1ccc(Cn2c(=O)oc3ccc(C)cc32)cc1OC	1.6	0.9	-1.6	-9.1	72.4*	35.3*
COc1ccc2c(c1)c(C(C)=O)c(C)n2CCc1ccccc1	-0.2	8.2	-1.7	4.3	66.9*	75.8*
Clc1ccc(/C=C\c2nccc3c2[nH]c2ccccc23)cc1	1.0	x	19.9*	x	70.4*	83.1*
Cc1noc(C)c1NC(=O)N(C)C[C@@H]1OCc2cn(nn2)CCCC(=O)N([C@H](C)CO)C[C@H]1C	-0.2	x	x	x	-1.8	x
O=C1NC(=Nc2ccc(Cl)cc2)SC1Cc1cc(Cl)ccc1Cl (stereo unspecified)	-0.1	2.0	-6.1	0.1	65.2*	83.9*
Cc1ccc(NC(=S)Nc2ccc(C(C)C)cc2)cc1S(=O)(=O)N1CCCCCC1	1.5	-18.4	27.6*	-14.3	103.0*	77.9*
COc1ccccc1N(C)S(=O)(=O)c1ccc(C(=O)Nc2cc(F)ccc2C)cc1	-0.1	-7.4	-4.6	0.3	2.8	x
CN1CCCC(CN2c3ccccc3Sc3ccccc32)C1 (stereo unspecified)	0.1	1.6	0.8	10.4	81.7*	-18.0
Cc1ccc(-c2nn(-c3ccccc3)cc2/C=N/O)cc1	0.2	10.7	-8.9	-5.7	0.6	x
O=c1oc2ccccc2cc1-c1csc(Nc2nc3ccc(F)cc3s2)n1	x	-3.3	x	-2.1	x	x
Cc1ccc(NC(=S)Nc2ccc(Br)cc2)cc1	0.0	-1.3	2.0	-1.6	43.6	x
CSc1ccc(S(=O)(=O)NCC(=O)OCC(=O)N(C)CC(=O)Nc2ccc(F)cc2)cc1[N+](=O)[O-]	0.2	x	-5.2	x	0.6	x
CCCCCCn1cc(CN2CC(N3CCCC3)CS2(=O)=O)nn1 (stereo unspecified)	-0.3	x	x	x	0.0	x
CCOc1cc(/C=C/c2ccc3cccc([N+](=O)[O-])c3n2)ccc1OCC(=O)N(C)C	-0.7	-0.8	-8.2	-5.4	1.8	x
O=C(CSc1ncnc2c1cnn2-c1ccccc1)Nc1ccccc1	1.0	1.2	-1.1	11.4	79.7*	42.8*
